Experimental data: ChEMBL document CHEMBL1122897, “Tetracyclic pyridazines as potential psychopharmacological agents” (J Med Chem, 1985)
Values belong to the compound of their own block, whether it stands above or below them.

Columns and labels:
Type in all cases: functional
Mus musculus [1] = assay: Ability to inhibit the uptake of Norepinephrine into mouse cortical slices 1 hour after intraperitoneal injection ex vivo at a dose of >128
In short: (§1)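 Ex vivo: white mice (18–22 g), four per dose, given test drug intraperitoneally; 1 h later cerebral cortical plus striatal slices incubated 5 min with 0.2 nmol [3H]NE and 0.2 nmol [14C]-5-HT, pargyline, glucose in Krebs-Henseleit buffer pH 7.4 under O2/6.5% CO2. Dual-channel scintillation counting of dissolved slices; active uptake defined as cocaine (3 × 10^-4 M)-inhibitable.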

Mus musculus [2] = organism: Mus musculus; assay: In vitro activity for the ability to inhibit the uptake of Serotonin into mouse cortical slices; value ranges from 2.6-6.7
In short: (§2)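 Slices (60 mg cortical, 20 mg striatal) from untreated white mice (18–22 g) incubated with test compound, 0.2 nmol [3H]NE and 0.2 nmol [14C]-5-HT simultaneously, 0.48 μmol pargyline, 11 μmol glucose in 2.0 mL Krebs-Henseleit pH 7.4, 5 min under O2 with 6.5% CO2. 3H and 14C counted separately by liquid scintillation; active uptake = portion blocked by 3 × 10^-4 M cocaine.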

Mus musculus [3] = assay: Ability to inhibit the uptake of Serotonin into mouse cortical slices 1 hour after intraperitoneal injection ex vivo at a dose of >128; in short: as §1
Mus musculus [4] = organism: Mus musculus; assay: In vitro activity for the ability to inhibit the uptake of Norepinephrine into mouse cortical slices; value ranges from 2.2-5.5; in short: as §2
Mus musculus [5] = assay: Ability to inhibit the uptake of Serotonin into mouse cortical slices 1 hour after intraperitoneal injection ex vivo value ranges from 27-224; settings: ip; in short: as §1
Mus musculus [6] = assay: Ability to inhibit the uptake of Norepinephrine into mouse cortical slices 1 hour after intraperitoneal injection ex vivo; value ranges from […]; settings: ip; in short: as §1
Mus musculus [7] = organism: Mus musculus; assay: In vitro activity for the ability to inhibit the uptake of Norepinephrine into mouse cortical slices; value ranges from 1.1-4.4; in short: as §2
Mus musculus [8] = organism: Mus musculus; assay: In vitro activity for the ability to inhibit the uptake of Serotonin into mouse cortical slices; value ranges from 0.8-3.0; in short: as §2
Mus musculus [9] = organism: Mus musculus; assay: In vitro activity for the ability to inhibit the uptake of Norepinephrine into mouse cortical slices at a dose of >25; in short: as §2
Mus musculus [10] = assay: Ability to inhibit the uptake of Serotonin into mouse cortical slices 1 hour after intraperitoneal injection ex vivo at concentration of 102 uM/Kg; in short: as §1
Mus musculus [11] = assay: Ability to inhibit the uptake of Norepinephrine into mouse cortical slices 1 hour after intraperitoneal injection ex vivo at a dose of 102; in short: as §1
Mus musculus [12] = organism: Mus musculus; assay: In vitro activity for the ability to inhibit the uptake of Serotonin into mouse cortical slices; value ranges from 0.3-1.0; in short: as §2
Mus musculus [13] = organism: Mus musculus; assay: In vitro activity for the ability to inhibit the uptake of Serotonin into mouse cortical slices at a dose of 27; in short: as §2
Mus musculus [14] = organism: Mus musculus; assay: In vitro activity for the ability to inhibit the uptake of Norepinephrine into mouse cortical slices Value ranges from […]; in short: as §2
Mus musculus [15] = assay: Ability to inhibit the uptake of Norepinephrine into mouse cortical slices 1 hour after intraperitoneal injection ex vivo at a dose of >106; in short: as §1
Mus musculus [16] = assay: Ability to inhibit the uptake of Serotonin into mouse cortical slices 1 hour after intraperitoneal injection ex vivo at a dose > 106; in short: as §1
Mus musculus [17] = assay: Ability to inhibit the uptake of Norepinephrine into mouse cortical slices 1 hour after intraperitoneal injection ex vivo at a dose of >117; in short: as §1
Mus musculus [18] = organism: Mus musculus; assay: In vitro activity for the ability to inhibit the uptake of Norepinephrine into mouse cortical slices; value ranges from 2.3-7.0; in short: as §2
Mus musculus [19] = assay: Ability to inhibit the uptake of Serotonin into mouse cortical slices 1 hour after intraperitoneal injection ex vivo at a dose of >117; in short: as §1
Mus musculus [20] = organism: Mus musculus; assay: In vitro activity for the ability to inhibit the uptake of Serotonin into mouse cortical slices; value ranges from […]; in short: as §2
Mus musculus [21] = organism: Mus musculus; assay: In vitro activity for the ability to inhibit the uptake of Serotonin into mouse cortical slices; value ranges from 2.0-6.4; in short: as §2
Mus musculus [22] = organism: Mus musculus; assay: In vitro activity for the ability to inhibit the uptake of Norepinephrine into mouse cortical slices; value ranges from 0.2-1.0; in short: as §2
Mus musculus [23] = assay: Ability to inhibit the uptake of Serotonin into mouse cortical slices 1 hour after intraperitoneal injection ex vivo; settings: ip; in short: as §1
Mus musculus [24] = assay: Ability to inhibit the uptake of Norepinephrine into mouse cortical slices 1 hour after intraperitoneal injection ex vivo; value ranges from 11-23; settings: ip; in short: as §1
Mus musculus [25] = organism: Mus musculus; assay: (§3) In vitro activity for the ability to inhibit the uptake of Serotonin into mouse cortical slices.; settings: read-out: ED50 (the source's name)
In short: (§4)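 Slices from untreated white mice (18–22 g), four animals per dose: 60 mg cortical plus 20 mg striatal, with test compound in the bath. Simultaneous uptake of [3H]NE and [14C]-5-HT (0.2 nmol each), with 0.48 μmol pargyline and 11 μmol glucose in 2.0 mL Krebs-Henseleit buffer, pH 7.4. Incubation 5 min under O2/6.5% CO2. Separate 3H and 14C channels; active uptake is the portion inhibited by 3 × 10^-4 M cocaine.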

Mus musculus [26] = organism: Mus musculus; assay: (§5) In vitro activity for the ability to inhibit the uptake of Norepinephrine into mouse cortical slices.; settings: read-out: ED50 (the source's name); in short: as §4
Mus musculus [27] = assay: Ability to inhibit the uptake of Norepinephrine into mouse cortical slices 1 hour after intraperitoneal injection ex vivo; settings: ip
Mus musculus [28] = organism: Mus musculus; assay: as §5; in short: as §2
Mus musculus [29] = organism: Mus musculus; assay: as §3; in short: as §2

EC50 (Mus musculus [2]): 4.2 µM
EC50 (Mus musculus [4]): 3.5 µM
Compound: CN(C)CCc1nnc2ccccc2c1-c1cccc(Cl)c1
Inhibition (Mus musculus [1]): 49%
Inhibition (Mus musculus [3]): 42%

EC50 (Mus musculus [7]): 2.2 µM
EC50 (Mus musculus [8]): 1.6 µM
Compound: CN(C)CC/C=C1\c2ccccc2CCc2cccc(N)c21
ED50 (Mus musculus [5]): 55 µmol/kg
ED50 (Mus musculus [6]): 15 µmol/kg

EC50 (Mus musculus [12]): 0.5 µM
Compound: CN(C)CC/C=C(\c1cccc(Cl)c1)c1ccccc1N
Inhibition (Mus musculus [9]): 37%
Inhibition (Mus musculus [10]): 55%
Inhibition (Mus musculus [11]): 33%

EC50 (Mus musculus [14]): 6.6 µM
Compound: CN(C)CCc1nnc2cccc3c2c1-c1ccccc1CC3
Inhibition (Mus musculus [13]): 46%
Inhibition (Mus musculus [15]): 13%
Inhibition (Mus musculus [16]): 11%

EC50 (Mus musculus [18]): 3.8 µM
EC50 (Mus musculus [20]): 7.3 µM
Compound: CN(C)CCc1nnc2cccc3c2c1-c1cc(Cl)ccc1S3
Inhibition (Mus musculus [17]): 27%
Inhibition (Mus musculus [19]): 16%

EC50 (Mus musculus [21]): 3.5 µM
EC50 (Mus musculus [22]): 0.7 µM
Compound: CN(C)CC/C=C1\c2cc(Cl)ccc2Sc2cccc(N)c21
ED50 (Mus musculus [23]): > 99 µmol/kg
ED50 (Mus musculus [24]): 16 µmol/kg

Compound: CN(C)CCC=C1c2ccccc2CCc2ccccc21 [AMITRIPTYLINE]
ED50 (Mus musculus [23]): > 144 µmol/kg
EC50 (Mus musculus [25]): 2.9 µM
EC50 (Mus musculus [26]): 5.4 µM
ED50 (Mus musculus [27]): 144 µmol/kg

EC50 (Mus musculus [28]): 0.07 µM
EC50 (Mus musculus [29]): 12 µM
Compound: CNCCCN1c2ccccc2CCc2ccccc21 [DESIPRAMINE]
ED50 (Mus musculus [23]): > 132 µmol/kg

EC50 (Mus musculus [28]): 1.3 µM
EC50 (Mus musculus [29]): 0.3 µM
Compound: CN(C)CCCN1c2ccccc2CCc2ccccc21 [IMIPRAMINE]
ED50 (Mus musculus [23]): 126 µmol/kg
ED50 (Mus musculus [27]): 63 µmol/kg
